An excerpt weighted towards active compounds, which were near 4.7% of everything screened.
MrgX1 PAM = human MrgX1 positive allosteric modulation, primary screen | Q96LB2 | MrgX1-HEK293, Fluo-4 calcium flux, FDSS; active compounds read high | B-score at 10 µM | 310,000 compounds, 0.63% hits | AID 588675;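 active = plate-corrected calcium response at least 3 library SD above typical, normal starting fluorescence, not activating the receptor alone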;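 note: compound read alongside a low EC10 to EC30 dose of BAM8-22 agonist; peak minus trough fluorescence over baseline measured at the second addition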
Target sequence (Q96LB2 whole entry, looked up): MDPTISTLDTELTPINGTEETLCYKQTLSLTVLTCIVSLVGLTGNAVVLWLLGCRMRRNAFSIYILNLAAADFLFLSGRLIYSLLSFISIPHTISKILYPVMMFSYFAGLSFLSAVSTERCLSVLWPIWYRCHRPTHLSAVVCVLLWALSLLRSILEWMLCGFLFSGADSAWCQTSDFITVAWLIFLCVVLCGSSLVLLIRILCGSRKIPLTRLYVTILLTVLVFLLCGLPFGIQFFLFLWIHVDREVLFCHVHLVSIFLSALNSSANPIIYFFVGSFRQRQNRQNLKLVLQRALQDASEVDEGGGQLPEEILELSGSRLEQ
MrgX1 antagonist = antagonists of human MrgX1 receptor | Q96LB2 | MRGX1-HEK293 calcium flux, Fluo-4, BAM8-22 antagonism; active compounds read low | B-score at 10 µM | 310,000 compounds, 1.3% hits;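 active = calcium-response B-score plate-corrected more than 3 library SD below zero, starting fluorescence within 5 deviations, no agonist response on first addition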;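 note: peak minus trough fluorescence over baseline after final BAM8-22 challenge near maximal dose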
RGS4 block = inhibitors of human RGS4; AID 463165; B-score at 10 µM; HEK293 M3R/RGS4 inducible, Fluo-4 calcium flux; active compounds read high; triggered by carbachol at its EC20; P49798; 310,000 compounds, 0.45% hits;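 active = B-score, a plate-corrected calcium signal, over three deviations above library mean, with baseline fluorescence within five deviations of library mean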;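 note: RGS4 expression induced by doxycycline in cells with stable M3 receptor; B-score is computed from the integrated fluorescence ratio over baseline after carbachol; higher B-score means a larger calcium signal and so more RGS4 inhibition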
Target sequence (P49798 whole entry, looked up): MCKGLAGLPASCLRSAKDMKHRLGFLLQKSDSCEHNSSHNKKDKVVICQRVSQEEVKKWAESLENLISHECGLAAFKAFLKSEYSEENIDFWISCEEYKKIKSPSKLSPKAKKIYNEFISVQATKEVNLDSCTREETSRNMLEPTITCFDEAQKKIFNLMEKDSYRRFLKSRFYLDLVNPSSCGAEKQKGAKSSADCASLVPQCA
Cl transport mod = modulates chloride dependent transport by human KCC2 | KCC2 cells, thallium flux FluoZin-2 fluorescence | 190,000 compounds, 2.2% hits | AID 1456 | Q9H2X9 | B-score of Tl+ flux slope (higher = more flux/activation; lower = inhibition) at 10 µM;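 active = thallium flux slope and its plate-corrected score both differing from the plate sample mean at a set confidence after two filtering rounds, in either direction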;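 note: slope of fluorescence scaled to starting intensity during 10 to 20 s after thallium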
RGS4 act = potentiators or activators of RGS4 | B-score at 10 µM | HEK293 M3R/inducible RGS4, carbachol calcium flux Fluo4; active compounds read low | 310,000 compounds, 0.92% hits;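 active = B-score of the integrated calcium signal more than 4 SD below the library mean, with starting fluorescence not abnormally high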;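 note: negative B-score means reduced calcium response which marks RGS4 activation or potentiation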
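Detection: kinetic calcium fluorescence imaging with Fluo4-AM dye, 2 µM / Material: HEK293 cells with stable M3R and inducible RGS4 / Schedule: recording 10 s baseline at 1 Hz, 100 s post-agonist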
MrgX1 agonist = human MrgX1 receptor agonism, primary screen; MrgX1-HEK293 cells, Fluo-4 calcium fluorescence, agonist mode; active compounds read high; B-score at 10 µM; 310,000 compounds, 0.44% hits; Q96LB2;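 active = calcium response B-score plate-corrected fluorescence ratio at least 3 library SD, with starting fluorescence B-score inside 5 SD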
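Assay system: stable human MrgX1 HEK293 cell line. Quantity: 15,000 cells per well. Schedule: cells plated overnight, dye loaded 0.5 h 37 °C, 0.5 h room temperature. Detection: Fluo-4 NW calcium-flux fluorescence, kinetic read. Read-out basis: peak-minus-minimum fluorescence over baseline, converted to B scores. Control set: positive and negative control wells on each plate.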
KCC2 secondary = KCC2 (human) modulation, secondary assay; shares compounds with Cl transport mod; HEK293-KCC2, thallium flux, FluoZin2 fluorescence; active compounds read high; normalised thallium flux (F/F0 slope) at 10 µM; 3,700 compounds, 15% hits;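 active = thallium flux slope above the same plate's solvent-only control mean plus 3 SD; inconclusive = the two replicate wells disagree; inactive = no significant difference from solvent-only control wells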
KCC2 bumet counter = bumetanide-insensitive thallium flux in KCC2 cells with ouabain, counter-screen. shares compounds with Cl transport mod. HEK293-KCC2 + bumetanide/ouabain, thallium flux FluoZin2; active compounds read high. normalized thallium flux at 10 µM. 3,700 compounds, 49% hits;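 active = thallium entry rate above the same plate's blocked-transporter control wells by more than 3 SD; inconclusive = the two repeat wells disagree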;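 note: raw slope of fluorescence over initial fluorescence between 10 and 20 s after thallium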
KCC2 secondary2 = KCC2 (human) modulation, second secondary assay | shares compounds with Cl transport mod | HEK293-KCC2, thallium flux FluoZin2 fluorescence; actives lie on both sides; F/F0 rise rate, 10–20 s post-thallium | normalized thallium flux at 10 µM | 3,700 compounds, 23% hits;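 active = thallium flux slope more than 3 SD above or below the plate's solvent-only control mean, mostly below; inconclusive = the two repeat wells disagreed; inactive = no significant shift from solvent-only controls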
HEK293 Tl flux = parental HEK flux effect, counter-screen; shares compounds with Cl transport mod; HEK293 parental cells, thallium flux FluoZin2, ouabain; baseline-ratio fluorescence slope, 10–20 s after thallium; thallium flux rate (normalised fluorescence) at 10 µM; 3,700 compounds, 46% hits; AID 1716;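 active = thallium flux rate significantly above the same plate's solvent-only control wells, beyond their mean plus 3 SD; inconclusive = the two replicate wells gave conflicting results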
KCC2 retest ouab = KCC2 (human) modulation, ouabain retest; HEK293-KCC2, thallium flux FluoZin2 fluorescence; bidirectional: low = inhibitor, high = activator; shares compounds with Cl transport mod; 3,700 compounds, 48% hits; raw Tl+ flux slope (below DMSO = inhibition, above = activation) at 10 µM; AID 1717;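 active = thallium flux slope beyond 3 SD from same-plate DMSO control mean in most replicates, usually higher, sometimes lower; inconclusive = repeat tests gave conflicting results; inactive = no significant difference from controls in most replicates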;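 note: slope of initial-normalized fluorescence between seconds 10 and 20 after thallium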
HEK293 Tl flux2 = acts in parental HEK cells, second KCC2 counter-screen. shares compounds with Cl transport mod. HEK293 parental, thallium flux FluoZin-2 fluorescence slope. thallium flux slope at 10 µM. 3,700 compounds, 33% hits. AID 1718;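 active = thallium flux slope above the same plate's solvent-control mean plus 3 SD in both duplicate wells; inconclusive = duplicate wells that disagreed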;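 note: run without ouabain in cells lacking the KCC2 cotransporter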
Numbers stand for hits; . = inactive; ? = inconclusive; / = no result shown.

SMILES	MrgX1 PAM	MrgX1 antagonist	RGS4 block	Cl transport mod	RGS4 act	MrgX1 agonist	KCC2 secondary	KCC2 bumet counter	KCC2 secondary2	HEK293 Tl flux	KCC2 retest ouab	HEK293 Tl flux2
CC/C(Cc1ccccc1)=N\NC(=O)c1cc([N+](=O)[O-])cc([N+](=O)[O-])c1	.	.	.	33	.	.	0.018	0.067	?	0.033	0.045	0.018
NC(=O)c1oc2ccccc2c1NC(=O)C1CC(=O)N(c2ccccc2)C1 (configuration not stated)	.	.	.	/	.	.	/	/	/	/	/	/
CC(=O)Nc1ccc(/C=C/c2nc(-c3ccccc3O)n[nH]2)cc1	.	.	.	/	.	.	/	/	/	/	/	/
Cc1ccc(OCC(=O)NNC(=O)C(=O)N2CCCC2)c(C)c1	.	.	.	4.32	.	.	.	0.0135	.	0.0132	?	0.0148
Cc1nc(CC(=O)Nc2nc(-c3ccccc3)cs2)cs1	.	.	.	-3.4	.	.	.	.	?	.	0.017	.
CCOc1ccc(-c2nc(-c3cccs3)c(CC(=O)O)s2)cc1OC	.	.	.	-3.1	.	.	.	0.0058	.	.	.	.
O=C(c1cc(F)c(F)cc1Cl)N1CCN(CCc2ccccc2)CC1	.	.	.	/	.	.	/	/	/	/	/	/
CN1C(C(=O)NCc2ccccc2)CC2Cn3c(nc4cc(Cl)c(Cl)cc43)C21 (configuration not stated)	.	.	.	-3.2	.	.	.	.	0.022	.	.	.
COc1ccc(Cc2[nH]n3c(=O)c(Cl)c(C)nc3c2-c2ccccc2)cc1	.	.	.	.	.	.	/	/	/	/	/	/
CCOC(=O)c1cc2c(=O)[nH]ccc2nc1C	.	.	.	12.7	.	.	.	?	.	.	.	.
O=C(N/N=C/c1ccccn1)c1cc(C2CC2)nc2ccccc12	.	.	.	/	.	.	/	/	/	/	/	/
O=C(NCc1ccc(Cl)cc1)C(=O)NCC1OCCN1S(=O)(=O)c1cc(F)ccc1F (configuration not stated)	.	.	.	/	.	.	/	/	/	/	/	/
Cc1cc(-c2nc(C)c(-c3nnc(SCC(=O)Nc4ccc(Cl)cc4)n3C)s2)no1	.	.	.	.	.	.	/	/	/	/	/	/
COc1ccc(-c2nnc(SCC(=O)N3CCc4ccccc4C3)o2)cc1	.	.	.	-3.5	.	.	?	.	.	?	0.016	.
O=C(Cn1nnc2c(cnn2-c2ccccc2)c1=O)N1CCN(c2ccccc2F)CC1	.	.	.	-5.5	.	.	.	?	0.021	.	0.014	.
Cc1sc2nc(CSC(C)C(=O)Nc3cc(S(C)(=O)=O)ccc3Cl)[nH]c(=O)c2c1C (configuration not stated)	.	.	.	/	.	.	/	/	/	/	/	/
CCOC(=O)C1CCN(C(=O)CCS(=O)(=O)Cc2ccccc2)CC1	.	.	.	/	.	.	/	/	/	/	/	/
C=CCC(=O)NC1CC(C)(C)Cc2c1cnn2-c1ccccc1C (configuration not stated)	.	.	.	/	.	.	/	/	/	/	/	/
COCCN(C(=O)CCC(=O)Nc1ccccn1)C(C(=O)NCCC(C)C)c1ccc(C)cc1 (configuration not stated)	.	.	.	/	.	.	/	/	/	/	/	/
O=C1N/C(=N\S(=O)(=O)c2ccccc2)S/C1=C\c1cc([N+](=O)[O-])ccc1O	.	.	.	/	.	.	/	/	/	/	/	/
Cc1cccc(C(=O)Nc2sc3c(c2C(=O)O)CCCC3)c1	.	.	.	/	.	.	/	/	/	/	/	/
O=S(=O)(Nc1ccccc1N1CCCCC1)c1ccc(F)cc1F	.	.	.	19	.	.	0.013	0.038	.	0.012	.	0.012
Cc1cc(=O)[nH]c(SCC(=O)NN(c2ccccc2)c2ccccc2)n1	.	.	.	.	.	.	/	/	/	/	/	/
Cc1ccc(C(=O)NS(=O)(=O)c2ccc(N=NN(C)C)cc2)cc1	.	.	.	.	.	.	/	/	/	/	/	/
CC(C)n1c(SCC(=O)Nc2ccccc2N2CCOCC2)nc2c1c(=O)n(C)c(=O)n2C	.	.	.	/	.	.	.	.	.	.	.	.
SMILES	MrgX1 PAM	MrgX1 antagonist	RGS4 block	Cl transport mod	RGS4 act	MrgX1 agonist	KCC2 secondary	KCC2 bumet counter	KCC2 secondary2	HEK293 Tl flux	KCC2 retest ouab	HEK293 Tl flux2
CCC(CC)NC(=O)COn1nnc2ccc(S(=O)(=O)N3CCOCC3)cc21	.	.	.	/	.	.	/	/	/	/	/	/
COCCCn1c(C(=O)N2CC(C)OC(C)C2)cc2c(=O)n3ccccc3nc21 (configuration not stated)	.	.	.	/	.	.	/	/	/	/	/	/
O=C(N/N=C\c1ccc(Cl)s1)C1COc2ccccc2O1 (configuration not stated)	.	.	.	12	.	.	.	0.011	.	?	?	.
CCCN1C(=O)c2ccc(C(=O)Nc3nccs3)cc2C1=O	.	.	.	6	.	.	.	?	.	.	.	.
Cc1nc2sccn2c(=O)c1S(=O)(=O)N1CCN(c2cccc(Cl)c2)CC1	.	.	.	/	.	.	/	/	/	/	/	/
COc1ccc(OC)c(-c2c3c([nH]c(=S)c2C#N)CCCC3)c1	.	.	.	.	.	.	/	/	/	/	/	/
Nc1nc(NCCc2ccccc2)nc(NCCO)c1[N+](=O)[O-]	.	.	.	/	.	.	/	/	/	/	/	/
CCN(Cc1ccccc1)C(=O)c1cc(COc2c(F)cccc2F)on1	.	.	.	-4.7	.	.	.	.	.	.	0.014	?
Cc1cc(CC(C)C)n(-c2nc3ccccc3c(=O)n2OCC(=O)N(C)C)n1	.	.	.	10	.	.	.	0.026	.	0.024	0.032	0.017
COc1ccc(C(=O)N2CCCC(c3ccccc3)C2)cc1 (configuration not stated)	.	.	/	-4.8	/	.	.	0.0073	0.025	.	?	.
C/C(=N\NC(=O)c1ccc(Br)cc1)c1ccccc1	.	.	.	6	.	.	.	0.013	.	0.015	?	.
COc1ccc(C/C(C)=N/NC(=S)Nc2ccccc2F)cc1	.	.	.	55	.	.	.	0.036	.	?	0.039	?
CCOC(=O)CC(NS(=O)(=O)c1ccc2[nH]cc(C(=O)O)c(=O)c2c1)c1ccc(OCC)c(OC)c1 (configuration not stated)	.	.	.	/	.	.	/	/	/	/	/	/

Screening results deposited in PubChem by several laboratories.
